From PubChem BioAssay
Hits are enriched below; roughly 8.8% of the tested compounds scored in any of these assays.
S1P1 ag pot: S1P1 (human) agonism or agonism potentiation; 0.57% of 56,000 active; S1P1 CRE-bla cells, forskolin, beta-lactamase FRET, potentiator mode; S1P1 agonist co-added at EC20, 2 nM; 100% = saturating reference agonist, 0% = basal; P21453; AID 449; activation, % at 9.5 µM;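 active = activation above a cutoff set at the mean activation of all tested compounds plus 3 SD, cut at about 54% in these data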;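 also: forskolin at 4 µM as EC80 and the EC20 agonist is SEW2871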
M1 ag: agonists of M1 muscarinic receptor. AID 626. CHO-M1 cells, Fluo-4 calcium fluorescence, agonist mode; hits give high values. B-score at 10 µM. 3% of 64,000 active;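 active = fluorescence rise, raw or as B-score row- and column-corrected plate score, outside the 99.7% band of its plate's samples, either direction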
S1P3 agonist: agonists of human S1P3 receptor. Q99500. S1P3 NFAT-BLA reporter cells, agonism, FRET ratio; relative to 1 µM S1P, basal subtracted. 0.1% of 60,000 active. activation, % at 4.5 µM;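 active = activation above the screen-wide mean plus 3 SD, cut at about 4.5% in these data, passing the limit was not always enough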
Target sequence (Q99500 whole entry, looked up): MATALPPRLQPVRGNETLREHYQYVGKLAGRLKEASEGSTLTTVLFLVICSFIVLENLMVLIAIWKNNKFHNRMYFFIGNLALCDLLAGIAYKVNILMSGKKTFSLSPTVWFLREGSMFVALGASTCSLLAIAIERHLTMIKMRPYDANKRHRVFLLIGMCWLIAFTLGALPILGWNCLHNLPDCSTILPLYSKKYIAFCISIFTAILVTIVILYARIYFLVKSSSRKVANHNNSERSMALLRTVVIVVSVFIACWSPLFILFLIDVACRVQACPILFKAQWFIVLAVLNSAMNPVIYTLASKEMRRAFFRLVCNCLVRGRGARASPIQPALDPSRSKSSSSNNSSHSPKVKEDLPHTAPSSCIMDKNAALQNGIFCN
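Material: Human S1P3 NFAT-BLA reporter CHO cells | Incubation: Overnight plating, 4 h compound 37 °C, 2 h substrate RT | Signal: FRET β-lactamase substrate fluorescence, excitation 405 nm, 460/535 nm emission ratio, background-subtracted | Compound: 4.5 µM final, single dose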
M1 antag: blocks the rat M1 muscarinic receptor response to acetylcholine; B-score at 10 µM; CHO-M1 cells, Fluo-4 calcium, ACh EC80 antagonist mode; hits give low values; 3.4% of 64,000 active; AID 628; P08482;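 active = calcium fluorescence response, raw or row-and-column corrected B-score, differing from the plate sample mean either way at a set confidence level, mostly lower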
SF-1 act: activates the human nuclear receptor SF-1; 1.9% of 65,000 active; AID 522; Q13285; CHO-K1 Gal4-SF-1 LBD luciferase reporter; % increase over DMSO SF-1-specific signal; activation, % at 10 µM;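 active = activation above the mean activation of all tested compounds plus 3 SD, cut at about 50% in these data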
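Assay system: CHO-K1 cells co-transfected with Gal4 DBD–human SF-1 LBD, 5xGal4 luciferase reporter; doses: 10 µM only; incubation: 20 h compound exposure at 37 °C after 1 h cell settling; signal: luciferase light emission; evaluation: percent activation versus DMSO; repeats: one test per compound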
RORA act: activates the human nuclear receptor RORA; 1.5% of 65,000 active; P35398; AID 560; CHO-K1 Gal4-RORA LBD luciferase reporter, luminescence; percent increase over mock-subtracted basal signal; activation, % at 10 µM;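 active = activation above the mean of all tested compounds plus 3 SD, cut at about 49% in these data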
Of the large screens only hits and unclear results are named; the others gave an inactive call.

O=C(c1cccc(COc2ccc(Cl)cc2Cl)c1)N1CCN(c2ccccn2)CC1	SF-1 act 76
O=C(Nc1ccc2c(c1)CCC2)c1cnccn1	SF-1 act 55
CCN(CC)C(=O)C1CCN(S(=O)(=O)c2ccc3oc4ccccc4c3c2)CC1	S1P1 ag pot 84
CCSc1nnc(-c2cccc(S(=O)(=O)N(CC)CC)c2)n1Cc1ccccc1	M1 ag 10
COc1ccc(NC(=O)c2ccc3c(c2)OCO3)cc1Cl	SF-1 act 53
O=C(Cn1c(=O)oc2ccccc21)NC(=O)NCc1ccco1	none (no result: S1P1 ag pot, S1P3 agonist)
O=C(NCc1ccccn1)Nc1cccc(NC(=O)NCc2ccccn2)c1	none (no result: M1 ag, M1 antag)
O=C(Cc1ccc2cccnc2c1)c1ccc(O)cc1O	RORA act 60
CCn1c(SCC(=O)NCCc2ccc(F)cc2)nnc1-c1cccs1	none
COc1ccccc1-c1cc(C(=O)Nc2c(F)cc(F)cc2Br)no1	none
CCn1c(SCC(=O)N2CCCc3ccccc32)nnc1-c1cccs1	none (no result: S1P1 ag pot)
Cc1csc2ncc(C(=O)Nc3ccccc3F)c(=O)n12	SF-1 act 50
COc1ccc(-c2nnc3ccc(SCC(=O)N4CCN(c5ccccc5)CC4)nn23)cc1OC	M1 ag 6
O=C(CCn1nc(-c2ccc(Cl)cc2)ccc1=O)N1CCOCC1	none
CC1CCN(CCC(=O)Nc2ccc(Br)cc2)CC1	none
CC(C)CNc1oc(-c2ccc(F)cc2)nc1C#N	none
C=CCSC1=C(C#N)C(c2ccc(OCC)cc2)CC(=O)N1 (stereo not given)	none
COc1ccc(-c2nnc(SCc3nnc(-c4ccccc4)o3)n2C)cc1OC	RORA act 53
COc1ccccc1Nc1nc(C)cc(=O)[nH]1	none
CCOC(=O)c1ccc(NC(=O)c2nn(C)cc2Br)cc1	RORA act 76 (no result: S1P1 ag pot)
CN1CCc2c(sc3c2C(=O)NC(c2cn(Cc4ccccc4)c4ccccc24)N3)C1 (stereo not given)	none
Cc1cc2c(cc(C(=O)OCC(=O)NCc3cccs3)n2C(C)C)o1	RORA act 57
CCNC(=O)c1cc2c(=O)n3cccc(C)c3nc2n(CCc2ccccc2)c1=N	none
Cc1noc(C)c1C(=O)OCC(=O)c1cc(C)n(Cc2ccccc2Cl)c1C	RORA act 49
c1ccc(-c2nc(N3CCCCCC3)c3ccccc3n2)nc1	none
CNS(=O)(=O)c1cccc(C(=O)OC2CCCCC2=O)c1 (stereo not given)	none
CCN(CC)C(=O)c1cc(-c2ccc(Br)cc2)on1	SF-1 act 56
CCOC(=O)c1ccc(NC(=O)N(CC)CC)cc1	SF-1 act 63 (no result: S1P1 ag pot, S1P3 agonist)
c1csc(-c2csc3ncnc(NCCCN4CCOCC4)c23)c1	M1 ag 2
CCCOC(=O)c1ccc(NC(=O)c2ccoc2C)cc1	SF-1 act 63
CCCc1c(O)nc(SCCN(CC)CC)n(C(=O)c2ccccc2)c1=O	none
CCN(CC)S(=O)(=O)c1cccc(-c2nnc(SCc3ncc(-c4ccccc4)o3)n2C)c1	none
CN1C(=O)c2ccc(N3CCCC3)cc2C1=O	M1 ag 13
COc1ccccc1Nc1nc2ccccc2[nH]1	SF-1 act 66
O=c1c2c3c(sc2nc2sc(C4CC4)nn12)CCCC3	RORA act 54
CCc1ccc2oc(-c3cccc(NC(=O)c4cccnc4)c3)nc2c1	RORA act 58 (no result: S1P1 ag pot, S1P3 agonist)
COc1ccc(NC(=O)C=C(C)C)cc1Cl	none
CCOC(=O)C1CCN(C(=O)NC23CC4CC(CC(C4)C2)C3)CC1	none
Cc1cc(C(=O)CSc2nnnn2-c2ccccc2)c(C)n1CC1CCCO1 (stereo not given)	SF-1 act 68
O=C1c2oc3ccccc3c(=O)c2C(c2ccc(Br)cc2)N1c1ncccn1 (stereo not given)	none
O=C(Nc1ccc(N2CCCCC2)c(Cl)c1)c1ncn[nH]1	S1P1 ag pot 127
O=C(Nc1cccc2nsnc12)c1ccc2c(c1)OCCO2	SF-1 act 54, RORA act 70
c1csc(-c2csc(-c3cccs3)n2)c1	SF-1 act 63
CCn1cc(S(=O)(=O)CC(=O)N2CCc3ccccc32)c2ccccc21	none
